These results are taken from ChEMBL document CHEMBL1139268, “Camphor sulfonamide derivatives as novel, potent and selective CXCR3 antagonists” (Bioorg Med Chem Lett, 2009).

For data set [1], the target named is T1, C-X-C chemokine receptor type 3 (Homo sapiens, UniProt P49682).
T1 sequence (P49682 whole entry): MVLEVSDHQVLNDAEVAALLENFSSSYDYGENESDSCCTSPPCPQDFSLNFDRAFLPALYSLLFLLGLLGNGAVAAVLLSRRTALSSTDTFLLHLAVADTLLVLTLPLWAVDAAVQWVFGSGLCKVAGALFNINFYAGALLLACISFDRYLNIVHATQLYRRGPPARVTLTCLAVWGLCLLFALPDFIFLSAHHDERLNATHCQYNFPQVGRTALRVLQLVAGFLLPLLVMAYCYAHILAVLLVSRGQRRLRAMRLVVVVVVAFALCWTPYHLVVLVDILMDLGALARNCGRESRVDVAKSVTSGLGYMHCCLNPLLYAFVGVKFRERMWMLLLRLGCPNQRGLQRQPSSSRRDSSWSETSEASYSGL
The data set is described as follows: Antagonist activity at human recombinant CXCR3 receptor expressed in CHO-K1 cells assessed as human IP10-induced calcium flux by FLIPR assay. In kind it is functional, cell-based. For orientation: Calcium assays in cells follow changes in intracellular calcium, usually with a dye or a luminescent sensor.

In data set [2] the target is T2, C-X-C chemokine receptor type 3 (Mus musculus, UniProt O88410).
T2 sequence (O88410 whole entry): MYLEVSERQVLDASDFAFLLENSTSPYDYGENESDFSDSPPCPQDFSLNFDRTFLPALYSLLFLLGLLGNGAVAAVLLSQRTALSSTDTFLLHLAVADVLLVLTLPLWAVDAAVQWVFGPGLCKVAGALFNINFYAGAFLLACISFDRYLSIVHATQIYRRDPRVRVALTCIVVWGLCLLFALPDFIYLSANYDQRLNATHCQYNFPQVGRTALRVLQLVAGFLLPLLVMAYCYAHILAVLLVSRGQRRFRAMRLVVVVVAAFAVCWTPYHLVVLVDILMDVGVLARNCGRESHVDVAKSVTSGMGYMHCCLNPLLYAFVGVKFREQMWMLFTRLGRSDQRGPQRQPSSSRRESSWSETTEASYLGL
In words: Antagonist activity at mouse recombinant CXCR3 expressed in human U2OS cells. In kind it is functional, cell-based. An outline of the steps: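 Human U2OS cells were transiently transduced with a mixture of recombinant BacMam viruses, one expressing murine CXCR3 and one expressing chimeric G-protein Gqi5.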

Data set [3] is described as follows: Aqueous solubility of the compound. In kind it is physicochemical. Conditions: buffer.
A short description of data set [4]: Permeability across artificial membrane. The format is ADME. Conditions: PAMPA; read-out: permeability. (In general: PAMPA measures passive passage across an artificial lipid membrane.)
The target of data set [5] is T1, C-X-C chemokine receptor type 3. In words: Antagonist activity at human recombinant CXCR3 receptor assessed as human IP10-induced calcium mobilization by FLIPR assay. In kind it is functional. The conditions noted are these: read-out: pA2 (converted).
For another data set, the target named is Cytochrome P450 2C19 (Homo sapiens, UniProt P33261). The data set is described as follows: Inhibition of CYP2C19. In kind it is ADME.
Data set [6] deals with T3, Cytochrome P450 3A4 (Homo sapiens, UniProt P08684). In words: Inhibition of CYP3A4 red. The format is ADME.
The target in a further data set is Cytochrome P450 2D6 (Homo sapiens, UniProt P10635). In words: Inhibition of CYP2D6. The format is ADME.
Another data set deals with Cytochrome P450 2C9 (Homo sapiens, UniProt P11712). The data set is described as follows: Inhibition of CYP2C9. The format is ADME.
The next data set has as its target T4, Cytochrome P450 1A2 (Homo sapiens, UniProt P05177).
T4 sequence (P05177 whole entry): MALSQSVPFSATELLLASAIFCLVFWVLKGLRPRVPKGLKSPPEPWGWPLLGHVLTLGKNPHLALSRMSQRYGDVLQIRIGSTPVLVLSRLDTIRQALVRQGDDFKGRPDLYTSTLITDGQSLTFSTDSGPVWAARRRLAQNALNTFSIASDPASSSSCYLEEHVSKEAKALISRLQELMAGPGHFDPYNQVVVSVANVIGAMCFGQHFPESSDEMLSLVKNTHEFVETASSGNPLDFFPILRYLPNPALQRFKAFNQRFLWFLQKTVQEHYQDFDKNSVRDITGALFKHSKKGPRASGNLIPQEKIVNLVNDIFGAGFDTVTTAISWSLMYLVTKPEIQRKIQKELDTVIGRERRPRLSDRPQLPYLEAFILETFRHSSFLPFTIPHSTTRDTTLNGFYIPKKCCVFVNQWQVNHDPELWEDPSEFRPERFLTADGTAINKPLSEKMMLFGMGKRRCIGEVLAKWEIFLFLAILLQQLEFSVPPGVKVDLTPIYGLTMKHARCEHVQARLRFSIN
In words: Inhibition of CYP1A2. In kind it is ADME.

The target in data set [7] is T3, Cytochrome P450 3A4. The data set is described as follows: Inhibition of CYP3A4 green. In kind it is ADME.
For data set [8], the target named is Voltage-gated inwardly rectifying potassium channel KCNH2 (Homo sapiens, UniProt Q12809). The data set is described as follows: Binding affinity to human ERG.
A short description of data set [9]: Clearance in rat at 1.1 mg/kg, iv and 2.0 mg/kg, po. Conditions: in vivo. In kind it is ADME, organism-based.
Data set [10] is described as follows: Volume of distribution at steady state in rat a 1.1 mg/kg, iv and 2.0 mg/kg, po. The format is ADME, organism-based. Conditions: in vivo, read-out: Vdss.
In the next data set the test system is Rattus norvegicus. The data set is described as follows: Half life in rat at 1.1 mg/kg, iv and 2.0 mg/kg, po. The format is ADME, organism-based. Conditions: in vivo.
Data set [11] can be described thus: Oral bioavailability in rat at 2.0 mg/kg. In kind it is ADME, organism-based. Conditions: in vivo.

By pIC50 is commonly meant −log10 of the IC50, conventionally taken in molar units. As usually defined, the solubility is how much of the substance goes into solution per volume. A high value points to much dissolved substance. Broadly, the bioavailability is dose-corrected exposure relative to a reference, in per cent. The low end stands for poor availability, the high end for good availability.

pIC50: −log10 of the molar value. Converted amounts (≈) assume the structure as drawn. Some results are limits rather than exact numbers.

T3 sequence (P08684 whole entry): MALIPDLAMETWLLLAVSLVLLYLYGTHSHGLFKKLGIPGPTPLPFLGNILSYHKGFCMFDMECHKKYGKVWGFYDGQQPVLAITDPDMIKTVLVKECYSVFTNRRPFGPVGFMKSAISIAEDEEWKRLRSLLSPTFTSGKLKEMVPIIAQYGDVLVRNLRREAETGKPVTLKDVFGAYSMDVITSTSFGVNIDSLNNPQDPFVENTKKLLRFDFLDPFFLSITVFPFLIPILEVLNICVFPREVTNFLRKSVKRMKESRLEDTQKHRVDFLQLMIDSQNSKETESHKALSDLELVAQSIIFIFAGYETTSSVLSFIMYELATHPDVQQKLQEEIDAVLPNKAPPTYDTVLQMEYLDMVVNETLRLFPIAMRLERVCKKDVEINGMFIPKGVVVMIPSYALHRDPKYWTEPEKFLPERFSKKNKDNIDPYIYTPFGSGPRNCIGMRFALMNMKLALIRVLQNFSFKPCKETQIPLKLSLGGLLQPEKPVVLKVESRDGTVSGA
Chain of Cytochrome P450 2C19 (P33261 whole entry): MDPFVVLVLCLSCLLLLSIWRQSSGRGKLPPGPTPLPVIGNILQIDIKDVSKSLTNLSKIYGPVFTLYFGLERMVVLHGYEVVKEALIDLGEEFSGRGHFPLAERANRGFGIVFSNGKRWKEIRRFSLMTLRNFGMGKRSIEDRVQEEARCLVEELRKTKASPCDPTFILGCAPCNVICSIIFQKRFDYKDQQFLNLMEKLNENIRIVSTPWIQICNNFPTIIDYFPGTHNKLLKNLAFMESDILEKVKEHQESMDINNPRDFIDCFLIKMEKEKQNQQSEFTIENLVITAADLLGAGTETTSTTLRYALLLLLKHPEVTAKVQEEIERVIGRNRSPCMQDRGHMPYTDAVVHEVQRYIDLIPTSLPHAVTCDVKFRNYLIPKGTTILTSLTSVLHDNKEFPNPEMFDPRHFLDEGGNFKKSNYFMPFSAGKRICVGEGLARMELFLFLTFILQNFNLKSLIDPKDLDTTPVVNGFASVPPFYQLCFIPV
Chain of Voltage-gated inwardly rectifying potassium channel KCNH2 (Q12809 whole entry): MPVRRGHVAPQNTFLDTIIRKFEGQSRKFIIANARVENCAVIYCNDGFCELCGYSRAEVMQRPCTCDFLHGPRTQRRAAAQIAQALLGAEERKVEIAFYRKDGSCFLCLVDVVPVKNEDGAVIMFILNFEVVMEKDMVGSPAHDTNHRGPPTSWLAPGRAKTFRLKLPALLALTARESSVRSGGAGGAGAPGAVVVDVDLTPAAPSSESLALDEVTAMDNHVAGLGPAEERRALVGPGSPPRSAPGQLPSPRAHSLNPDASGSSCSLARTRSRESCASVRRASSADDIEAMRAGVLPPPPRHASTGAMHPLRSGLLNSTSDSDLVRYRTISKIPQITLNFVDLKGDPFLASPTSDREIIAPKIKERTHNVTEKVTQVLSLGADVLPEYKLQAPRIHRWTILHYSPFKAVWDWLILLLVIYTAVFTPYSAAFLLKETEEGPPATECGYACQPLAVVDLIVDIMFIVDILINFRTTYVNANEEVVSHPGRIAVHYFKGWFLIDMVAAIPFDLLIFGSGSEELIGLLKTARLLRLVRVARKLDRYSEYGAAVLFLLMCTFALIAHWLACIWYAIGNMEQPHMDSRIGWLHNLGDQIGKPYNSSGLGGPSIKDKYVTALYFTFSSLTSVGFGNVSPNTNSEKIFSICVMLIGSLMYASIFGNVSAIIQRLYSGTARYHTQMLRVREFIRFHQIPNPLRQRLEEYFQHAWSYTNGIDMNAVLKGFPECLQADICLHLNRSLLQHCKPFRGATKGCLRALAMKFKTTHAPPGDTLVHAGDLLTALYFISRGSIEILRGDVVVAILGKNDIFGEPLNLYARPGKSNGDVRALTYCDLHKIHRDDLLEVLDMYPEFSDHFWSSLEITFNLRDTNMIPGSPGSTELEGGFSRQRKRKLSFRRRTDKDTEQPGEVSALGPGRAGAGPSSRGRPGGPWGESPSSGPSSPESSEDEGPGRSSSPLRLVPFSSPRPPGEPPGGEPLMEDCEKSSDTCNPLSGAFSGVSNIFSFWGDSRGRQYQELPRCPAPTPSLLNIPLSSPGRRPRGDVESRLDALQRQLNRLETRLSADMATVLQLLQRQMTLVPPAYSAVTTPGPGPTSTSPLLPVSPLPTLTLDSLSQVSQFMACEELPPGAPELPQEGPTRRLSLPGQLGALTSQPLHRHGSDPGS
Chain of Cytochrome P450 2C9 (P11712 whole entry): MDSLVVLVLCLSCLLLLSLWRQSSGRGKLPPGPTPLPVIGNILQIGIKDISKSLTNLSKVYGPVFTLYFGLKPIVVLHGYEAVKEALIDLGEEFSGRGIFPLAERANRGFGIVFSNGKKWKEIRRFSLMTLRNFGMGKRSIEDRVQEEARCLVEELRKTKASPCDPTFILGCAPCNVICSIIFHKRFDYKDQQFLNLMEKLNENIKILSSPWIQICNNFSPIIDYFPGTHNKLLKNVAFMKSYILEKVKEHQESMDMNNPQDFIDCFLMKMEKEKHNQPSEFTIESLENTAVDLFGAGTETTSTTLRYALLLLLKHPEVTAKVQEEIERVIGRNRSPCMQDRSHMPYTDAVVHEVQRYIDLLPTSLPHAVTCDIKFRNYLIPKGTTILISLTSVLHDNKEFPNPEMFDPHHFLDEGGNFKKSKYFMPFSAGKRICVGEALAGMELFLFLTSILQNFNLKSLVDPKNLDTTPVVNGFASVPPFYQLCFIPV
Chain of Cytochrome P450 2D6 (P10635 whole entry): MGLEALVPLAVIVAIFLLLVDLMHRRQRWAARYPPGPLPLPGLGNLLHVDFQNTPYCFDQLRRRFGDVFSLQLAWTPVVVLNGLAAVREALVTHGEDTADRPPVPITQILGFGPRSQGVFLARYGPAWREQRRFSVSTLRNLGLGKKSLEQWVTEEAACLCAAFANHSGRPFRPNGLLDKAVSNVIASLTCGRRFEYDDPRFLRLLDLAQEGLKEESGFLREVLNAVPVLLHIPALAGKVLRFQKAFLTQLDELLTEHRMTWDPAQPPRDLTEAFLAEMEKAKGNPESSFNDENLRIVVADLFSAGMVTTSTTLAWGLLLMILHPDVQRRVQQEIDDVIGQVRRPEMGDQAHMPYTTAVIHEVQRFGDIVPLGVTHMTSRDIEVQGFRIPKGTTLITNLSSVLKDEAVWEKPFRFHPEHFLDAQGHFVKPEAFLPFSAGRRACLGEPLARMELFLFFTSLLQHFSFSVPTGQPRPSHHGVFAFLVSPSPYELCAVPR

`C[C@H]1CN(S(=O)(=O)C[C@]23CC[C@H](CC24OCCO4)C3(C)C)CCN1c1ncc(C(F)(F)F)cc1F`: the pIC50 in data set [1] is 7.40; in data set [2], 5.80.

In the case of `C[C@H]1CN(S(=O)(=O)C[C@]23CC[C@H](C[C@H]2O)C3(C)C)CCN1c1ccc(C(F)(F)F)cn1`, the pIC50 was 6.50 in data set [1] and 6.20 in [2].

As to `CC1(C)[C@@H]2CC[C@@]1(CS(=O)(=O)N1CCN(c3ncc(C(F)(F)F)cc3F)[C@H](CO)C1)C(=O)C2`, the solubility in data set [3] was 40 µg/mL (≈ 81 µM). Also, the pIC50 in data set [1] is 6.50; in [2], 5.20. Besides, the Papp in [4] turned out to be 56 ×10⁻⁶ cm/s.

On to `CC1(C)[C@@H]2CC[C@@]1(CS(=O)(=O)N1CCN(c3ncc(C(F)(F)F)cc3F)CC1)C(=O)C2`, for which the results for the pIC50 in data set [1] and in data set [2] were 6.80 and 6.10, respectively.

For the compound `CC1(C)[C@@H]2CC[C@@]1(CS(=O)(=O)N1CCN(c3ccc(C(F)(F)F)cn3)CC1)C(=O)C2`, the Kb in [5] is 126 nM. Further, the results for the pIC50 in data set [1] and in [2] were 6.60 and 5.90, respectively.

`C[C@H]1CN(S(=O)(=O)C[C@]23CC[C@H](CC2O)C3(C)C)CCN1c1ccc(C(F)(F)F)cn1` (some centres not stated): the pIC50 was 6.80 in data set [1] and 6.20 in data set [2].

For `C[C@H]1CN(S(=O)(=O)C[C@]23CC[C@H](CC2O)C3(C)C)CCN1c1ncc(C(F)(F)F)cc1F` (some centres not stated), the results for the pIC50 in [1] and in data set [2] were 7.30 and 6.80, respectively.

In the case of `C[C@H]1CN(S(=O)(=O)C[C@]23CC[C@H](C[C@@H]2O)C3(C)C)CCN1c1ccc(C(F)(F)F)cn1`, the pIC50 in [1] is 7.50; in [2] it was 6.70.

For `C[C@H]1CN(S(=O)(=O)C[C@]23CC[C@H](CC2=O)C3(C)C)CCN1c1ccc(C(F)(F)F)cn1`, the pIC50 in data set [1] is 6.80; in data set [2], 5.60.

As for `CC1(C)[C@@H]2CC[C@@]1(CS(=O)(=O)N1CCN(c3ncc(Br)cn3)CC1)C(=O)C2`, in data set [1], the negative logarithm of the IC50 (pIC50) was 6.20.

On to `C[C@H]1CN(S(=O)(=O)C[C@]23CC[C@H](C[C@H]2O)C3(C)C)CCN1c1ncc(C(F)(F)F)cc1F`, for which the pIC50 in data set [1] was 7.20; in data set [2], 5.80.

As for `CC1(C)[C@@H]2CC[C@]1(CS(=O)(=O)N1CCN(c3ccc(C(F)(F)F)cn3)CC1)C(=O)C2`, the pIC50 in data set [1] is 5.80.

As to `CC1(C)[C@@H]2CC[C@@]1(CS(=O)(=O)N1C[C@@H]3C[C@H]1CN3c1ccc(C(F)(F)F)cn1)C(=O)C2`, the pIC50 in data set [1] is below 4.50.

`C[C@H]1CN(S(=O)(=O)C[C@]23CC[C@H](CC2=O)C3(C)C)CCN1c1ncc(C(F)(F)F)cn1`: the figures for the pIC50 in data set [1] and in data set [2] were 6.90 and 6.00, respectively.

As to `CC1(C)[C@@H]2CC[C@@]1(CS(=O)(=O)N1CCN(c3ccc(C#N)cn3)CC1)C(=O)C2`, the pIC50 in data set [1] is below 4.50.

Take `CC1(C)[C@@H]2CC[C@@]1(CS(=O)(=O)N1CCN(c3ccc(C(F)(F)F)cn3)CC1)C1(C2)OCCO1`: in [1], the pIC50 is 6.70.

For `C[C@@H]1CN(S(=O)(=O)C[C@]23CC[C@H](CC2=O)C3(C)C)CCN1c1ncc(C(F)(F)F)cc1F`, in [1], the negative logarithm of the IC50 (pIC50) is 6.30.

Take `CCNC(=O)NC1C[C@H]2CC[C@]1(CS(=O)(=O)N1CCN(c3ccc(C(F)(F)F)cn3)CC1)C2(C)C` (some centres not stated): the pIC50 in data set [1] is 6.10.

As for `Cc1ccc(N2CCN(S(=O)(=O)C[C@]34CC[C@H](CC3=O)C4(C)C)CC2)nc1`, the pIC50 in [1] was below 4.50.

Turning to `C[C@H]1CN(S(=O)(=O)C[C@]23CC[C@H](C[C@@H]2O)C3(C)C)CCN1c1ncc(C(F)(F)F)cc1F`, the Kb in data set [5] was 20 nM. Moreover, the pIC50 against Cytochrome P450 2C19 was 5.40; against Cytochrome P450 3A4 [6], below 4.60; in data set [1] it was 7.50; against Cytochrome P450 2D6, below 4.60; against Cytochrome P450 2C9 it was 5.40; in [2] it was 6.70. Further, the pIC50 is below 4.60 on Cytochrome P450 1A2 and 4.87 against Cytochrome P450 3A4 [7].

Turning to `CC1(C)[C@@H]2CC[C@@]1(CS(=O)(=O)N1CCN(c3ccc(C(F)(F)F)cn3)CC1)C(N)C2` (some centres not stated), the negative-log IC50 (pIC50) in data set [1] is 6.10.

Take `CC1(C)[C@@H]2CC[C@@]1(CS(=O)(=O)N1CCN(c3cc(C(F)(F)F)ccn3)CC1)C(=O)C2`: in [1], the negative logarithm of the IC50 (pIC50) is 4.60.

Take `CC1(C)[C@@H]2CC[C@@]1(CS(=O)(=O)N1CCN(c3ccc([N+](=O)[O-])cn3)CC1)C(=O)C2`: the pIC50 in data set [1] is below 4.50.

As to `CC1(C)[C@@H]2CC[C@@]1(CS(=O)(=O)N1CCCN(c3ccc(C(F)(F)F)cn3)CC1)C(=O)C2`, in [1], the negative-log IC50 (pIC50) is 5.20.

For the compound `CC1CN(c2ccc(C(F)(F)F)cn2)CCN1S(=O)(=O)C[C@]12CC[C@H](CC1=O)C2(C)C` (some centres not stated), in data set [1], the pIC50 is 6.20.

As to `CC(=O)NC1C[C@H]2CC[C@]1(CS(=O)(=O)N1CCN(c3ccc(C(F)(F)F)cn3)CC1)C2(C)C` (some centres not stated), the pIC50 in [1] is 5.70.

Regarding `CC1(C)[C@@H]2CC[C@@]1(CS(=O)(=O)N1CCN(c3ccc(C(F)(F)F)cn3)C(CO)C1)C(=O)C2` (some centres not stated), the pIC50 in data set [1] is 6.40.

For `CC1(C)[C@@H]2CC[C@@]1(CS(=O)(=O)N1CCC(Nc3ccc(C(F)(F)F)cn3)CC1)C(=O)C2`, the pIC50 in data set [1] was 4.50.

As for `C[C@H]1CN(S(=O)(=O)C[C@]23CC[C@H](CC2=O)C3(C)C)CCN1c1ncc(C(F)(F)F)cc1F`, the Kb in data set [5] is 25.1 nM. The pIC50 is below 4.20 in data set [8]; 6.49 against Cytochrome P450 3A4 [6]; 7.10 in [1]; 6.30 in [2]; 6.80 against Cytochrome P450 1A2. The compound also registered a clearance in data set [9] of 108 mL/min/kg. In addition, the solubility in [3] came out at 4 µg/mL (≈ 8.38 µM). Further, the Vd in data set [10] is 2.2 L/kg. Also, the t1/2 in the data set on Rattus norvegicus stood at 30 min. In data set [11], this compound showed a bioavailability of 8%. Further, the Papp in data set [4] turned out to be 35.2 ×10⁻⁶ cm/s.
